The nature of one data set: in vitro. Type of data set: cell-based. Conditions: African green monkey.
In a further data set the target is T1, PEDV 3CL protease (nsp5) (Porcine epidemic diarrhea virus, UniProt P0C6Y4).
T1 sequence (P0C6Y4 2998-3299 limits assumed): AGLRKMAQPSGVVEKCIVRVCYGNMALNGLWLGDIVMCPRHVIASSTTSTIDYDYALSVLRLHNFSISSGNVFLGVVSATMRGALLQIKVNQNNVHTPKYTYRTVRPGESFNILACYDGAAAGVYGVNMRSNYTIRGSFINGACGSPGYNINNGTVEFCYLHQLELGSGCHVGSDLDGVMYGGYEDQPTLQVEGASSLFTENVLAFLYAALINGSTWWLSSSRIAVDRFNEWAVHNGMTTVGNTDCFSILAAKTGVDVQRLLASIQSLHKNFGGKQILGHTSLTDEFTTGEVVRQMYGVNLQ
The data set can be described thus: FRET assay of PEDV 3CL protease. Type of data set: biochemical. The gist of the method: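 The assay used purified PEDV nsp5 (3CL protease) at 0.25 μM final and substrate Dabcyl-YNSTLQ↓AGLRKM-E-Edans at 10 μM. Test compound (6.25–500 μM) was preincubated with enzyme for 20 min at 37 °C, then incubated with substrate for 60 min at 37 °C. Fluorescence was read at ex 340/em 485, minus a no-protease background. Inhibition % came from the 60–0 min RFU change against control, and IC50 from nonlinear regression of triplicate runs.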

Data set [1] concerns PEDV nucleocapsid (N) protein. The data set can be described thus: Western blot of PEDV nucleocapsid. Type of data set: cell-based, porcine epidemic diarrhea virus. The settings on record: Vero cells. A general note: In western blotting, separated proteins are transferred to a membrane and probed.
A further data set in a line: Cell viability assay. The class given is cell-based. The settings on record: African green monkey, Vero cells. The gist of the method:
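Confluent Vero cells in DMEM with 10% FBS at 37 °C, 5% CO2 were exposed to test compound at 50–500 μM for 72 h, with 0.1% DMSO as control. Viability was read by CellTiter-Glo luminescence. CC50 was fitted in GraphPad Prism from triplicate experiments (±SD).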

Data set [2] concerns PRRSV (HP-PRRSV WUH3 strain). Description: TCID50 assay for PRRSV replication in MARC-145 cells. The class given is cell-based, porcine reproductive and respiratory syndrome virus. The settings on record: for Inhibition of PRRSV infection: 100 μM.
The next data set concerns the target T2, PRRSV 3CLSP (nsp4) (Porcine reproductive and respiratory syndrome virus, UniProt A1E8J1).
T2 sequence (A1E8J1 1780-1983): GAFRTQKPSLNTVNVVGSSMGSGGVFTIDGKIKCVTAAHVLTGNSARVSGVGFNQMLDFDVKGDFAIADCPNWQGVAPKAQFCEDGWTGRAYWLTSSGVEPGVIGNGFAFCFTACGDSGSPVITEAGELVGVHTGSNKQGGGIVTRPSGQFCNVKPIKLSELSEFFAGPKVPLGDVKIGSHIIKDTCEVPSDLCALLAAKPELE
Description: FRET assay of PRRSV 3CLSP. Type of data set: biochemical.

For data set [3], the system named is PRRSV nucleocapsid (N) protein. The data set can be described thus: Western blot of PRRSV nucleocapsid. Type of data set: cell-based, porcine reproductive and respiratory syndrome virus. Conditions: MARC-145 cells; for PRRSV N protein detection (western blot): 100 μM; for PRRSV N protein level (western blot), dose response: 6.25–200 μM, 36 h.
Another data set deals with T3, EAV 3CLSP (nsp4) (Equine arteritis virus, UniProt P19811).
T3 sequence (P19811 1065-1268 limits assumed): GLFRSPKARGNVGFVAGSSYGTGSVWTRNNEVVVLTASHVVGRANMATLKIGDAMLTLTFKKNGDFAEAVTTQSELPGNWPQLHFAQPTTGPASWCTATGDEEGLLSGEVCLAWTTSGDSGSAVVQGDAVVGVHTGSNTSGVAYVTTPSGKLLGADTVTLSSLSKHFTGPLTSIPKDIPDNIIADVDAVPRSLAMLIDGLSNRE
The data set can be described thus: FRET assay of EAV 3CLSP. The settings on record: 1 μM substrate, 12.5-500 μM compound. The class given is biochemical.

Another data set concerns PEDV (FJZZ strain). Description: TCID50 assay for PEDV replication in Vero cells. Type of data set: cell-based, porcine epidemic diarrhea virus.

Take `Cc1ccc(C(=O)c2ccc(O)cc2O)cc1` [Compound 2, (2,4-dihydroxyphenyl) (4-methylphenyl)methanone]: it took 480 µM to reach half-maximal cytotoxicity in “in vitro” (CC50). Moreover, on PEDV 3CL protease (nsp5), the IC50 (in general, the concentration needed to halve the response being measured) stood at 37.8 µM. Besides, in data set [1], the “PEDV N protein level (western blot), dose response” value is recorded as “decreased”. In addition, in “Cell viability assay”, the CC50 (as a rule, the concentration that lowers cell viability or growth by half) at 72 h is over 500 µM. Also, the “Inhibition of PRRSV infection” value in data set [2] is given as “strongly inhibited PRRSV infection”. The midpoint of inhibition at PRRSV 3CLSP (nsp4), the IC50, lay at 144 µM. For the same compound, in data set [3], the “PRRSV N protein detection (western blot)” value is given as “no viral N protein was detectable” and the “PRRSV N protein level (western blot), dose response” value (“PRRSV N protein level” for short) is “decreased”.

In “in vitro”, `Cc1cccc(C)c1C(=O)c1ccc(O)cc1O` [Compound 3, (2,4-dihydroxyphenyl)(2,6-dimethylphenyl)methanone] displayed a CC50 of 483 µM. Besides, the IC50 is 23.4 µM against PEDV 3CL protease (nsp5) and 116 µM on PRRSV 3CLSP (nsp4). For the same compound, on EAV 3CLSP (nsp4), the “Protease activity of EAV 3CLSP” value is listed as “inhibited”. Further, the “PEDV N protein level (western blot), dose response” value in data set [1] is recorded as “decreased”. The compound also registered a CC50 at 72 h in “Cell viability assay” of over 500 µM. In data set [2], the “Inhibition of PRRSV infection” value is “strongly inhibited PRRSV infection”. Also, the “PRRSV-3CLpro SI values (selectivity index)” value in data set [2] (PRRSV) is given as about 8.5. In addition, in the data set on PEDV (FJZZ strain), the “PEDV-3CLpro SI values (selectivity index)” value was about 9.02. In addition, the “PRRSV N protein detection (western blot)” value in data set [3] is listed as “no viral N protein was detectable”. For the same compound, the “PRRSV N protein level” value in data set [3] is on record as “decreased”.

`Cc1ccncc1` [Compound 4, 4-methylpyridine]: the figures for the IC50 on PEDV 3CL protease (nsp5) and at PRRSV 3CLSP (nsp4) were over 500 µM and 148 µM, respectively. For the same compound, in [3], the “Suppression of PRRSV replication (western blot)” value is on record as “did not substantially suppress PRRSV replication”.

As to `CC1CCN(c2ncnc3ccccc23)CC1` [Compound 5, 4-(4-methylpiperidin-1-yl)quinazoline], in the data set “in vitro”, the CC50 is over 500 µM and the viability (commonly a per cent measure of how many cells are alive, often set against a control) at 72 h, 500 µM is over 60%. At PRRSV 3CLSP (nsp4), this compound yielded an IC50 of 173 µM. Moreover, in data set [3], the “PRRSV N protein level” value is given as “decreased”.

(Values after publication PMC7117380 (Veterinary Microbiology, 2017).)
